Data on 33 compounds can be found in ChEMBL document CHEMBL1145303, “The development of novel C-2, C-8, and N-9 trisubstituted purines as inhibitors of TNF-alpha production” (Bioorg Med Chem Lett, 2006).

A value given as a limit tells only on which side of the number the result lay.

In one data set the test system is THP-1. The experiment in a line: Inhibition of LPS-stimulated TNFalpha production in THP1 cells. The following applies: Homo sapiens. Type of data set: functional, cell-based. The procedure, abridged:
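Human monocytic THP-1 cells, 2.0 · 10⁵/well, cultured in duplicate, preincubated 15 min with or without a range of inhibitor concentrations. TNF-α release then stimulated with LPS at 2 µg/ml. Secreted TNF-α measured by ELISA 4 h after stimulation. Cell viability after the 4 h incubation checked by MTS assay.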

Data set [1] can be described thus: Metabolic stability in Sprague-Dawley rat liver microsomes assessed as percent loss after 4 hrs. The class given is ADME, Microsome. The following applies: hepatocytes, in the assay text read “hepatocytes” for “liver microsomes”, read-out: Activity. The method, boiled down: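 Plated Sprague–Dawley rat hepatocytes, not microsomes, with matrigel blank plates. Test compound incubated at 37 °C in triplicate, sampled at 0, 2 and 4 h. Samples pooled after incubation into a multi-compound set, internal standard added, reverse-phase LC/MS/MS. The compound/internal-standard area ratio at 4 h divided by the 0 h ratio gives percent loss.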
On the technique in general: Liver microsomes are a subcellular fraction often used to study metabolism.

The nature of data set [2]: Bioavailability in rat. Type of data set: ADME, organism-based. The following applies: in vivo.
The nature of data set [3]: Half life in rat. The class given is ADME, organism-based. The following applies: in vivo.

By IC50 is commonly meant the concentration at which inhibition is half-maximal. A higher IC50 goes with lower potency. Regarding `CCn1c(Nc2ccccc2OC)nc2cnc(Oc3c(F)cccc3F)nc21`, in the data set on THP-1, the IC50 was 2.05 µM.

With `CCn1c(Nc2ccc(C)cc2Cl)nc2cnc(Oc3c(F)cccc3F)nc21`, the IC50 in the data set on THP-1 amounted to 0.273 µM.

In the data set with THP-1, `CCn1c(Nc2ccccc2O)nc2cnc(Oc3c(F)cccc3F)nc21` yielded an IC50 of 0.906 µM.

In the data set with THP-1, `CC(C)n1c(Nc2ccccc2Cl)nc2cnc(Nc3c(F)cccc3F)nc21` displayed an IC50 of 0.63 µM.

`CCn1c(C(=O)c2ccccc2Cl)nc2cnc(Oc3c(F)cccc3F)nc21`: half-maximal inhibition in the data set with THP-1 (IC50) required 0.004 µM. In addition, in data set [1], the metabolised at 4 h was found to be 82%.

Turning to `Cn1c(NC(=O)c2ccccc2Cl)nc2cnc(NC3CCOCC3)nc21`, the IC50 in the data set with THP-1 was > 10 µM.

Take `CCn1c(Sc2ccccc2Cl)nc2cnc(Oc3c(F)cccc3F)nc21`: the midpoint of inhibition in the data set on THP-1, the IC50, lay at 0.014 µM. Further, the metabolised at 4 h in data set [1] was 75%.

The bioavailability is the share of a dose that reaches the circulation, judged against a reference dose that is usually intravenous. By half-life is commonly meant the time in which the quantity being followed falls by half. A higher half-life goes with slow decline. The compound `CCn1c(Nc2ccccc2C)nc2cnc(Oc3c(F)cccc3F)nc21` gave an IC50 in the data set on THP-1 of 0.048 µM. In addition, the metabolised at 4 h in data set [1] is 56%. Also, the bioavailability in data set [2] was found to be 9%. For the same compound, the half-life in data set [3] is 1.5 h.

In turn, `Cn1c(Nc2ccccc2Cl)nc2cnc(Nc3c(F)cccc3F)nc21` had an IC50 in the data set on THP-1 of 1.54 µM.

Take `CCn1c([S+]([O-])c2ccccc2Cl)nc2cnc(Oc3c(F)cccc3F)nc21` (configuration not stated): in the data set with THP-1, the 50% inhibitory concentration (IC50) is > 1 µM.

As to `Cn1c(Nc2ccccc2Cl)nc2cnc(Nc3ccc(F)cc3F)nc21`, the half-maximal inhibitory concentration (IC50) in the data set on THP-1 is 6.56 µM.

In turn, `CCn1c(Nc2cccc(Cl)c2Cl)nc2cnc(Oc3c(F)cccc3F)nc21` returned an IC50 in the data set on THP-1 of 0.3 µM.

Compound `CCn1c(C(=O)c2ccccc2F)nc2cnc(Oc3c(F)cccc3F)nc21` displayed a half-inhibitory concentration (IC50) in the data set with THP-1 of 0.207 µM.

For `CCn1c(Nc2ccccc2N)nc2cnc(Oc3c(F)cccc3F)nc21`, in the data set with THP-1, 0.473 µM corresponded to half-maximal inhibition (IC50).

On to `Cn1c(Nc2ccccc2Cl)nc2cnc(NC3CCOCC3)nc21`, for which, in the data set on THP-1, half-maximal inhibition (IC50) required 6.58 µM.

Consider `C[C@H](Nc1ncc2nc(NCc3ccccc3Cl)n(C)c2n1)C(C)(C)O`, for which the IC50 with THP-1 was > 10 µM.

Regarding `CCn1c(Nc2ccccc2Cl)nc2cnc(Nc3ccccc3F)nc21`, 2.11 µM corresponded to half-maximal inhibition in the data set on THP-1 (IC50).

In turn, `Cn1c(Nc2ccccc2Cl)nc2cnc(Nc3ccccc3F)nc21` had an IC50 with THP-1 of 10 µM.

With `CCn1c(C(O)c2ccccc2Cl)nc2cnc(Oc3c(F)cccc3F)nc21` (configuration not stated), the concentration for half-maximal inhibition (IC50) in the data set on THP-1 was found to be 0.169 µM.

For the compound `CC(C)n1c(C(=O)c2ccccc2Cl)nc2cnc(Oc3c(F)cccc3F)nc21`, inhibition with THP-1 was half-maximal at 0.65 µM (IC50).

`CCn1c(Nc2c(Cl)cccc2Cl)nc2cnc(Oc3c(F)cccc3F)nc21`: the half-maximal inhibitory concentration (IC50) in the data set on THP-1 turned out to be 0.1 µM.

Turning to `C[C@H](Nc1ncc2nc(NCCc3ccccc3Cl)n(C)c2n1)C(C)(C)O`, in the data set with THP-1, the 50% inhibitory concentration (IC50) was > 10 µM.

`CCn1c(Oc2ccccc2Cl)nc2cnc(Oc3c(F)cccc3F)nc21` yielded an IC50 in the data set on THP-1 of 0.086 µM.

Consider `CCn1c(Nc2ccccc2F)nc2cnc(Oc3c(F)cccc3F)nc21`, for which half-maximal inhibition in the data set on THP-1 (IC50) was put at 0.035 µM. For the same compound, in data set [1], the metabolised at 4 h is 65%.

In turn, `CC(C)n1c(Nc2ccccc2F)nc2cnc(Oc3c(F)cccc3F)nc21` gave an IC50 in the data set with THP-1 of 0.004 µM. Further, the metabolised at 4 h in data set [1] is 61%. For the same compound, the bioavailability in data set [2] came out at 9%. Moreover, the half-life in data set [3] was 1.5 h.

Turning to `CCn1c(Nc2ccccc2Cl)nc2cnc(Oc3c(F)cccc3F)nc21`, in the data set on THP-1, the IC50 amounted to 0.069 µM.

Consider `CC(C)(C)n1c(Nc2ccccc2Cl)nc2cnc(Nc3c(F)cccc3F)nc21`, for which the IC50 in the data set on THP-1 is > 1 µM.

Turning to `CCCCn1c(Nc2ccccc2Cl)nc2cnc(Nc3c(F)cccc3F)nc21`, in the data set on THP-1, inhibition was half-maximal at 0.798 µM (IC50).

On to `Fc1cccc(F)c1Nc1ncc2nc(Nc3ccccc3Cl)n(C3CC3)c2n1`, for which, in the data set with THP-1, the concentration for half-maximal inhibition (IC50) was > 1 µM.

With `CCn1c(Nc2ccc(F)cc2Cl)nc2cnc(Oc3c(F)cccc3F)nc21`, the IC50 with THP-1 worked out at 0.237 µM.

On to `CCn1c(Nc2ccccc2Cl)nc2cnc(Nc3c(F)cccc3F)nc21`, for which the half-maximal inhibitory concentration (IC50) in the data set on THP-1 was 0.542 µM.

In the data set on THP-1, `C[C@H](Nc1ncc2nc(Nc3ccccc3Cl)n(C)c2n1)C(C)(C)O` yielded an IC50 of 3.17 µM.

Consider `O=c1ncn2nc(Sc3ccc(F)cc3F)ccc2c1-c1c(Cl)cccc1Cl` [NEFLAMAPIMOD], for which the half-inhibitory concentration (IC50) in the data set with THP-1 was 0.056 µM.
